Results as given in ChEMBL document CHEMBL1134494, “2-Amino-6-arylsulfonylbenzonitriles as non-nucleoside reverse transcriptase inhibitors of HIV-1” (J Med Chem, 2001).

Tests used:
HeLa [1] = test: Antiviral activity against K103N/V108I mutant virus in the HeLa MAGI assay.; type: functional, cell-based, Homo sapiens
How it was run: (§1)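 Isogenic recombinant HIV-1 strains carrying the listed RT mutations were tested against the test compounds in HeLa MAGI indicator cells. Beta-galactosidase was quantified by activation of a chemiluminescent substrate 3 days after infection. IC50 was the concentration inhibiting 50% of the HIV-1-induced beta-galactosidase signal relative to untreated controls. It was determined for each recombinant virus.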

HeLa [2] = test: Antiviral activity against K103N/Y181C mutant virus in the HeLa MAGI assay.; type: functional, cell-based, Homo sapiens; how it was run: as §1
HeLa [3] = test: Antiviral activity against P236L mutant virus in the HeLa MAGI assay.; type: functional, cell-based, Homo sapiens; how it was run: as §1
HeLa [4] = test: Antiviral activity against V106A/Y181C mutant virus in the HeLa MAGI assay.; type: functional, cell-based, Homo sapiens; how it was run: as §1
HeLa [5] = test: Antiviral activity against V108I mutant virus in the HeLa MAGI assay.; type: functional, cell-based, Homo sapiens; how it was run: as §1
HeLa [6] = test: Antiviral activity against V108I/Y181C mutant virus in the HeLa MAGI assay.; type: functional, cell-based, Homo sapiens; how it was run: as §1
HeLa [7] = test: Antiviral activity against Y181C mutant virus in the HeLa MAGI assay.; type: functional, cell-based, Homo sapiens; how it was run: as §1
HeLa [8] = test: Antiviral activity against Y188C mutant virus in the HeLa MAGI assay.; type: functional, cell-based, Homo sapiens; how it was run: as §1
HeLa [9] = test: Antiviral activity against wild-type HIV-1 in the HeLa MAGI assay.; type: functional, cell-based; settings: Homo sapiens
How it was run: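 HeLa MAGI cells were infected with isogenic recombinant HIV-1. After 3 days, β-galactosidase was quantified by chemiluminescent substrate activation. IC50 is the concentration inhibiting 50% of the HIV-1-induced β-galactosidase signal relative to untreated controls.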

HeLa [10] = test: Antiviral activity against E138K mutant virus in the HeLa MAGI assay.; type: functional, cell-based, Homo sapiens; how it was run: as §1
HeLa [11] = test: Antiviral activity against G190A mutant virus in the HeLa MAGI assay.; type: functional, cell-based, Homo sapiens; how it was run: as §1
HeLa [12] = test: Antiviral activity against K103N mutant virus in the HeLa MAGI assay.; type: functional, cell-based, Homo sapiens; how it was run: as §1
HeLa [13] = test: Antiviral activity against K103N/L100I mutant virus in the HeLa MAGI assay.; type: functional, cell-based, Homo sapiens; how it was run: as §1
HeLa [14] = test: Antiviral activity against K103N/P225H mutant virus in the HeLa MAGI assay.; type: functional, cell-based, Homo sapiens; how it was run: as §1
[15] = tested on: Human immunodeficiency virus 1; test: Antiviral activity against HIV-1 infected human MT-4 cells.; type: functional, organism-based; settings: Human immunodeficiency virus 1, MT4
How it was run: (§2)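 HTLV-1-transformed MT4 cells were infected with HIV-1 strain 3B at 100× the amount giving a 50% drop in cell growth. They were cultured 5 days with a range of compound concentrations. IC50 is the concentration restoring 50% of infected-cell growth (cytopathic effect) relative to uninfected MT4 controls.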

MT4 [16] = test: Cell culture cytotoxicity against MT-4 cells.; type: functional, cell-based; settings: Homo sapiens
How it was run: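 MT4 cells were exposed to compound in parallel with the 5-day HIV-1 strain 3B cytopathic-effect assay. Compound-induced cytotoxicity is reported as the cell culture cytotoxicity IC50 (CCIC50).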

[17] = molecular target: Human immunodeficiency virus type 1 reverse transcriptase (Human immunodeficiency virus 1, UniProt Q72547); test: Inhibitory activity against HIV-1 reverse transcriptase
How it was run: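 Recombinant HIV RT at 1 nM was combined with 40 nM Eu-chelate-labeled biotinylated DNA primer/RNA template and 100 nM Cy5-dUTP. Reactions were started with enzyme.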

HeLa [18] = test: Antiviral activity against V106A mutant virus in the HeLa MAGI assay.; type: functional, cell-based, Homo sapiens; how it was run: as §1
MT4 [19] = test: Antiviral activity against HIV-1 infected MT-4 cells; no significant activity uM; type: functional, cell-based; settings: Homo sapiens; how it was run: as §2
MT4 [20] = test: Antiviral activity against HIV-1 infected MT-4 cells at a dose of 5 uM; type: functional; settings: Homo sapiens
MT4 [21] = test: Antiviral activity against HIV-1 infected MT-4 cells; No significant activity uM; type: functional, cell-based; settings: Homo sapiens; how it was run: as §2
[22] = molecular target: Human immunodeficiency virus type 1 reverse transcriptase (Human immunodeficiency virus 1) (UniProt Q72547); test: Inhibitory activity against HIV-1 reverse transcriptase; no significant activity uM
How it was run: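 Recombinant HIV RT at 1 nM was added to start 50 µL reactions. Cy5-dUMP incorporation was followed for 30 min by time-resolved energy transfer (excitation 340 nm, emission 665 nm).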

Row | SMILES | IC50 (HeLa [1]) | IC50 (HeLa [2]) | IC50 (HeLa [3]) | IC50 (HeLa [4]) | IC50 (HeLa [5]) | IC50 (HeLa [6]) | IC50 (HeLa [7]) | IC50 (HeLa [8]) | IC50 (HeLa [9]) | IC50 (HeLa [10]) | IC50 (HeLa [11]) | IC50 (HeLa [12]) | IC50 (HeLa [13]) | IC50 (HeLa [14]) | IC50 [15] | IC50 (MT4 [16]) | IC50 [17] | IC50 (HeLa [18]) | also measured
1 | Cc1cc(Br)cc(S(=O)(=O)c2cccc(N)c2C#N)c1 | 15000 nM | > 50000 nM | 11 nM | 77 nM | 11 nM | 18000 nM | 10000 nM | 1700 nM | 9 nM | 15 nM | 31 nM | 970 nM | 16000 nM | 13000 nM | 20 nM | 133000 nM | 3 nM | 1.5 nM | 
2 | COc1cc(C(F)(F)F)cc(S(=O)(=O)c2cccc(N)c2C#N)c1 | 10000 nM | > 50000 nM | 7 nM | 2100 nM | 120 nM | 36000 nM | 36000 nM | 400 nM | 63 nM | 80 nM | 660 nM | 10500 nM | 5000 nM | 5500 nM | 90 nM | 164000 nM | 40 nM | 13 nM | 
3 | COc1cc(C)cc(S(=O)(=O)c2cccc(N)c2C#N)c1 | 16000 nM | > 50000 nM | 8 nM | 420 nM | 29 nM | 14000 nM | 13000 nM | 300 nM | 14 nM | 29 nM | 87 nM | 1800 nM | 19000 nM | 7800 nM | 50 nM | 94000 nM | 10 nM | 2.9 nM | 
4 | N#Cc1c(N)cccc1S(=O)(=O)c1cc(Cl)cc(Cl)c1 | 4000 nM | > 50000 nM | 2.5 nM | 1800 nM | 47 nM | 58000 nM | 50000 nM | 140 nM | 37 nM | 85 nM | 84 nM | 8300 nM | 5500 nM | 3800 nM | 70 nM | > 200000 nM | 30 nM | 6.2 nM | 
5 | Cc1cc(Cl)cc(S(=O)(=O)c2cccc(N)c2C#N)c1 | 33000 nM | > 50000 nM | 10 nM | 210 nM | 17 nM | 13000 nM | 14000 nM | 400 nM | 15 nM | 15 nM | 40 nM | 3600 nM | 20000 nM | 19000 nM | 30 nM | > 200000 nM | 5 nM | 2.8 nM | 
6 | O=C1Nc2ccc(Cl)cc2[C@@](C#CC2CC2)(C(F)(F)F)O1 [EFAVIRENZ] | 74 nM | 42 nM | 0.5 nM | 3.3 nM | 1.4 nM | 3.3 nM | 1.8 nM | 1.2 nM | 0.9 nM | 0.8 nM | 6.4 nM | 24 nM | 1600 nM | 130 nM |  |  |  | 1.5 nM | 
7 | COc1ccc(Sc2cccc(N)c2C#N)cc1 |  |  |  |  |  |  |  |  |  |  |  |  |  |  |  |  | > 17000 nM |  | NS (MT4 [19]): no significant activity
8 | N#Cc1c(N)cccc1S(=O)(=O)c1cccc2ccccc12 | 3500 nM | > 50000 nM | 2 nM | 230 nM | 30 nM | 66000 nM | 29000 nM | 180 nM | 14 nM | 68 nM | 200 nM | 2300 nM | 1700 nM | 2800 nM | 3320 nM | > 200000 nM | 1000 nM | 5.4 nM | 
9 | N#Cc1c(N)cccc1Sc1cc(Cl)cc(Cl)c1 |  |  |  |  |  |  |  |  |  |  |  |  |  |  |  | 3000 nM | 120 nM |  | inhibition at 5 µM (MT4 [20]): 62%
10 | O=[N+]([O-])c1ccccc1[S+]([O-])c1ccccc1[N+](=O)[O-] |  |  |  |  |  |  |  |  |  |  |  |  |  |  |  |  |  |  | NS (MT4 [21]): No significant activity
11 | Cc1ccccc1Sc1cccc(N)c1C#N |  |  |  |  |  |  |  |  |  |  |  |  |  |  | 16000 nM | > 40000 nM |  |  | NS [22]: no significant activity
12 | Cc1cc(C)cc(S(=O)(=O)c2cccc(N)c2C#N)c1 | 4800 nM | > 50000 nM | 5 nM | 490 nM | 17 nM | 13000 nM | 14000 nM | 210 nM | 11 nM | 17 nM | 30 nM | 1100 nM | 3000 nM | 3300 nM | 10 nM | > 200000 nM |  | 2.4 nM | 
13 | Cc1ccnc2c1NC(=O)c1cccnc1N2C1CC1 [NEVIRAPINE] | 21000 nM | > 50000 nM | 56 nM | > 10000 nM | 340 nM | > 10000 nM | > 10000 nM | 2200 nM | 89 nM | 72 nM | > 10000 nM | 7100 nM | 10000 nM | 10000 nM |  |  |  | ~10000 nM | 
